# The list is not random: actives were taken first. Their share in the collection is about 9.8%.
# PMI activator: activators of human PMI, primary screen, biochemical, fluorescence intensity, near-Km mannose 6-phosphate | purified human PMI, coupled resazurin fluorescence, 20 min; hits give high values; 1 = vehicle control, 0 substrate-free wells | 0.005% of 190,000 active | activation factor at 20 µM;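 active = activation factor of 2 or more at 20 µM, relative to plate controls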
# Target sequence (P34949 whole entry, looked up): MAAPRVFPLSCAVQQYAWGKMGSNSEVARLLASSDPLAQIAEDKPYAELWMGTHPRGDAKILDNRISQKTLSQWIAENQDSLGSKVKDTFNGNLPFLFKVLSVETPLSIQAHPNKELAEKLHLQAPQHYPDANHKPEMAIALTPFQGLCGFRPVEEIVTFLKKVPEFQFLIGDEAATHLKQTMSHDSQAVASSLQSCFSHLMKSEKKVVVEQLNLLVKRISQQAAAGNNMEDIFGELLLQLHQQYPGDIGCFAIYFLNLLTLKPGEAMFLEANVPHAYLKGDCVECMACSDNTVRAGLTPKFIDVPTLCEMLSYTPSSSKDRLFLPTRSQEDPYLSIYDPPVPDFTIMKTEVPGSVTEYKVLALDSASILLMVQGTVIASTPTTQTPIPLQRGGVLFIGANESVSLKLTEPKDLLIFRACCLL
# Rad51 HR inh: human RAD51 strand exchange inhibitors, primary screen, biochemical, fluorescence | hRad51 DNA strand exchange, fluorescence dequenching | inhibition, % at 10 µM | 0.085% of 200,000 active;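 active = inhibition above 40% at the single screening dose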;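 note: 0% = DMSO control wells and 100% = blanks with heterologous ssDNA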
#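 Test system – preformed human Rad51 ssDNA filaments · Reagent – Donor/quencher-labelled 47-bp dsDNA substrate · Incubation – 37 °C 15-min filament assembly, 30-min compound preincubation, 15-min exchange · Signal – FRET fluorescence dequenching, excitation 485 nm, emission 520 nm · Read-out – percent inhibition from fluorescence, normalised to plate control and blank means · Benchmarks – plate control and blank wells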
# WT yeast gro inh: growth inhibition of WT strain, primary screen, mitochondrial fusion inhibitor project, WT and mutant strains, chemical genetic; mitochondrial fusion phenotypic screen; inhibition, % at 10 µM; 2.1% of 190,000 active; AID 1362, 2008; in the data active = inhibition above about 58%; tested in S. cerevisiae
# Calpain2 inh: inhibitors of pig calpain II, primary screen, biochemical, fluorogenic peptide substrate, 1536-well; 0.37% of 220,000 active; purified calpain II, 30 min; inhibition, % at 16 µM;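 active = inhibition above about 50%, limit read from the data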
# PMI act satM6P: human PMI activators, high substrate, primary screen, biochemical, fluorescence intensity, near-saturating mannose 6-phosphate; 0.34% of 190,000 active; activation factor at 20 µM; coupled PMI enzyme assay, resazurin fluorescence, 20 min; hits give high values; 1 = untreated enzyme, 0 = substrate-free blank; Mannose-6-phosphate isomerase (Homo sapiens), P34949;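 active = activation factor of 2 or more at 20 µM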
#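 Test system: human phosphomannose isomerase with PGI, G6PDH, diaphorase coupling enzymes; Amount: PMI at 15 ng/mL final; Reagent: Mannose-6-phosphate 1.0 mM (near-saturating) plus 0.22 mM NADP+; Timing: 20 min, room temperature; Technique: resorufin fluorescence at Ex 544/Em 590 nm; Dosing: 20 µM single dose.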
# Lmaj promast: Leishmania major promastigote growth inhibition, primary screen; Leishmania major promastigotes, resazurin fluorescence viability; inhibition, % at 10 µM; 9% of 200,000 active; AID 1063, 2008; in the data active = inhibition above about 50%;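 note: promastigotes grown with compound for 44 hours at 28 °C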
# The depositor's hits bear a star; / = not tested or not shown.
SMILES,PMI activator,Rad51 HR inh,WT yeast gro inh,Calpain2 inh,PMI act satM6P,Lmaj promast
CC(C)(C)C(=O)Nc1cccc(OC(F)(F)C(F)Cl)c1 (stereo not drawn),0.9,18.4,10.8,19.2,0.9,17.0
O=C1ON=C(c2ccccc2)/C1=C/c1ccc(-c2ccccc2[N+](=O)[O-])o1,1,3.8,7.8,-43.8,1.1,100.1*
COc1cc(C2C(C#N)=C(N)N(Nc3ccccc3)C3=C2C(=O)CC(C)(C)C3)ccc1OCc1ccccc1 (stereo not drawn),0.9,-8.3,-9.2,-57.7,0.8,100.0*
CCN(CC)c1ccc(N=Cc2ccccc2[N+](=O)[O-])cc1,0.5,/,2.6,-3.6,0.4,11.8
COCc1ccc(CN2CCc3c([nH]c4ccccc34)C2C(C)(C)C)o1 (stereo not drawn),0.9,4.2,-4.0,0.8,0.9,50.4*
Clc1ccc(OCCCn2cncn2)cc1Cl,0.9,/,-8.9,16.6,1.1,99.7*
Cc1cc(C)c(S(=O)(=O)NC(C)C)c(C)c1-n1cnnn1,1,-0.9,-14.6,-14.4,1,-5.2
CC(C)c1ccc(NC(=O)N2CCCC2C(=O)Nc2ccc(-n3cnnn3)cc2)cc1 (stereo not drawn),1,23.0,-0.4,20.1,1,65.6*
O=S(=O)(NCC(c1cccnc1)N1CCOCC1)c1ccc(Cl)cc1 (stereo not drawn),1.1,38.2,0.0,-4.5,1,13.6
CN1CCN(Cc2cc(COCc3ccccc3)c3cccnc3c2O)CC1,0.6,-0.9,-0.8,0.5,0.9,100.5*
COc1ccc(-c2ccc(SCC(=O)c3ccccc3)nn2)cc1OC,1,/,5.9,13.7,1,60.7*
CC(C)Cn1c(-c2csc3ccccc23)n[nH]c1=S,1,/,50.5,36.3,1,-1.0
CCN(CC)CCn1nc2c3c(cccc3c1=O)-c1ccccc1-2,1,20.1,25.0,-49.9,1,100.3*
N#CCCN(Cc1cccnc1)C(=O)Nc1ccc(Cl)c(Cl)c1,0.8,-8.1,11.3,-8.7,0.9,94.6*
CN(c1ccccc1)S(=O)(=O)c1cccc(NC(=O)CSc2nnc(N)s2)c1,0.9,1.3,16.8,27.4,0.9,78.1*
COc1ccc(/C=C(\C#N)C(=O)OCC(=O)NCc2ccc(Cl)cc2)cc1,1.1,-6.7,4.9,0.1,1.1,58.8*
Cc1c(Cl)c([N+](=O)[O-])nn1CC(=O)Nc1ccc2c(c1)OCO2,1,0.5,4.4,29.7,1,81.2*
CCCC(c1nnnn1CC1CCCO1)N1CCN(c2nc3ccccc3s2)CC1 (stereo not drawn),1.1,-4.4,5.6,-15.2,1.1,94.5*
CC(C)S(=O)(=O)c1csc(NC(=O)Nc2cccc([N+](=O)[O-])c2)c1Cl,/,-10.7,/,19.7,/,/
CCOC(=O)Nc1ccc2c(CN3CCN(S(=O)(=O)c4ccccc4)CC3)cc(=O)oc2c1,0.9,4.6,-1.3,-138.0,1,99.8*
COc1cccc(NC(=S)NC2CC3CCCC(C2)N3C2CCCC2)c1 (stereo not drawn),0.8,3.2,-27.9,-7.5,0.8,37.5
CCCCNS(=O)(=O)c1ccc2nc(SCC(=O)Nc3ccccc3Cl)[nH]c2c1,0.7,-11.1,10.7,56.4*,0.8,8.7
CCN(CC)CCOC(=O)c1ccc(NC(=O)c2cn(-c3ccccc3)nc2-c2cccs2)cc1,1,2.7,89.8*,-45.9,0.9,22.4
CC(C)CCNC(=O)c1ccc(-c2ccccc2)cc1,1,19.1,-0.3,24.3,1,-3.2
CCc1c(C)nc2cc(-c3cc(OC)cc(OC)c3)nn2c1N1CCCC1,0.9,-0.4,54.9,0.9,0.9,26.4
SMILES,PMI activator,Rad51 HR inh,WT yeast gro inh,Calpain2 inh,PMI act satM6P,Lmaj promast
Cc1cc(N2C(=O)C3C4CC(C(Br)C4Br)C3C2=O)no1 (stereo not drawn),1.1,16.6,6.6,-5.2,1.1,-2.5
Cc1sc2nc3ccc(N4CCCC4)nn3c(=O)c2c1C,1.6,/,-4.0,-241.1,2.2*,-1.1
COc1ccc(C(=O)CSc2nnc(-c3ccco3)n2C)cc1,1,-4.1,2.9,9.4,1,11.1
CSc1ccc(/C=N/NC(=O)c2ccccc2Cl)cc1,0.9,/,-7.6,-13.0,1,4.0
COc1ccc(Cc2noc(CN3CCCN(Cc4ccc(F)cc4)CC3)n2)cc1OC,/,-6.8,12.8,15.3,/,77.2*
Nc1ccc2c(c1)nc(Cc1ccccc1)n2CCO,1,6.7,-0.4,-41.5,0.9,-0.8
COc1ccccc1N(CCN1C(=O)c2cccc3cccc(c23)C1=O)C(=O)c1ccncc1,0.9,3.2,9.9,19.3,0.9,2.1
O=C(N=Nc1c(O)[nH]c2ccc(Br)cc12)c1cc(-c2cccc3ccccc23)n[nH]1,1,-1.1,2.0,-20.3,1,66.2*
COC(=O)CNC(c1ccccc1)c1cc(Cl)ccc1NC(=O)c1cccc(Cl)c1 (stereo not drawn),0.8,5.0,58.2*,20.0,0.9,5.6
COCCN=c1scc(-c2cc(OC)ccc2OC)n1/N=C/c1c[nH]c2ccccc12,0.8,-15.3,58.1*,-11.5,0.9,40.6
CCc1nc(NCCO)c(C#N)c2c1CSC(C)(C)C2,/,5.9,/,-17.8,/,/
CCOc1ccc(N2C(=O)CC(N3CCN(C4CCc5ccccc5C4)CC3)C2=O)cc1 (stereo not drawn),0.9,0.3,1.2,-10.1,0.9,1.4
CC(=O)N1N=C(c2ccccc2)OC1c1ccc([N+](=O)[O-])s1 (stereo not drawn),1.1,-7.3,-8.1,15.7,1,100.3*
O=C(C[n+]1cc(-c2ccccc2)n2c1CCCCC2)c1ccc(Cl)cc1,0.8,-4.1,12.2,22.6,0.9,69.5*
Cc1nc(-c2nc(-c3c(C(=O)NNC(=O)Nc4ccccc4)noc3C)cs2)cs1,/,1.2,/,2.9,/,/
CCc1ccc(NC(=S)N(CCCN2CCOCC2)Cc2ccccn2)cc1,1.1,-13.3,-14.2,2.3,1.1,68.1*
Cc1ccc(C2C(C#N)=C(N)OC3=C2C(=O)CC(C)(C)C3)s1 (stereo not drawn),/,/,/,-18.8,/,/
CCC(=O)Nc1cccc(C(=O)/C=C/c2ccc(F)cc2)c1,0.9,23.9,26.3,-15.5,0.9,100.4*
COCCn1c(SCC(=O)Nc2cccc(C)c2)nnc1C(C)C,1.1,3.6,11.2,-32.6,1,91.3*
Cc1nc2c(-c3ccc(F)cc3)c(C)nn2c(C)c1CCC(=O)Nc1ccc(F)cc1F,/,13.9,/,-41.3,/,/
COc1ccccc1NC(=O)N(Cc1cccs1)Cc1cc2cc3c(cc2[nH]c1=O)OCO3,0.9,/,1.5,-12.5,1,7.0
COc1cc(/C=N/NC(=O)CC2(C)OCCCO2)ccc1OCc1ccccc1,0.9,-0.9,-8.5,-3.5,1,1.7

# Source: PubChem BioAssay
